Usually IC50 stands for the concentration that inhibits the measured activity by half.

In this assay the target is T1, Cdc25B catalytic domain (Homo sapiens, UniProt P30305).
T1 sequence (P30305 374-551 limits assumed): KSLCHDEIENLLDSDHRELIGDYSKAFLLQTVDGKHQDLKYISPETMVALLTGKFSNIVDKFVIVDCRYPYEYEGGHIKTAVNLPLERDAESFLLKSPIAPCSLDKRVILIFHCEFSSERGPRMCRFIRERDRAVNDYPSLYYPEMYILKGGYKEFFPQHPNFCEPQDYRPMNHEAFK
Kind of assay: OMFP fluorescence phosphatase assay, 10-point curve. Type of assay: biochemical. A digest of the protocol:
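Recombinant human Cdc25B catalytic domain incubated with test compound and O-methylfluorescein phosphate substrate for 60 min; fluorescence change read at 485 nm excitation/525 nm emission. Percent inhibition taken relative to maximum and minimum controls. IC50 fitted to four-parameter logistic model over 10 concentrations, 25 μM to 0.2 μM; two independent experiments in triplicate.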

`O=C1C(Cl)=C(NCCN2CCOCC2)C(=O)c2c(Cl)ccnc21` [WDP1079, 4,7-Dichloro-6-(2-morpholin-4-yl-ethylamino)quinoline-5,8-dione] registered a concentration for half-maximal inhibition (IC50) of 1.1 ± 0.1 µM.

For `COc1ccnc2c1C(=O)C(NCCN1CCOCC1)=C(F)C2=O` [WDP1149, 7-Fluoro-4-methoxy-6-(2-morpholin-4-yl-ethylamino)quinoline-5,8-dione], the IC50 turned out to be 5.3 ± 0.6 µM.

`O=C1C(Cl)=C(NCCN2CCOCC2)C(=O)c2nccnc21` [WDP1263, 6-Chloro-7-(2-morpholin-4-yl-ethylamino)quinoxaline-5,8-dione] returned a concentration for half-maximal inhibition (IC50) of 0.5 ± 0.1 µM.

For the origin of these results see PMC2752828 (Organic & biomolecular chemistry, 2008).
